Measured values published in ChEMBL document CHEMBL2346587, “Design, synthesis, and evaluation of a water-soluble antofine analogue with high antiproliferative and antitumor activity” (Bioorg Med Chem, 2013).
Calls of active or inactive are those of the source. No cut-off for these calls is given here.

Columns and labels:
A549 [1] = test: Effect on CDK2 protein expression at G0/G1 phase in human A549 cells at 50 to 400 nM after 24 hrs by Western blot analysis; type: functional, cell-based
Summary of the method: (§1)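 A549 cells plated at 3 × 10^5 per 60 mm dish, grown 24 h, then exposed to a concentration series for 24 h. Lysed in boiling SDS sample buffer with NaF and orthovanadate; protein by BCA; 25–50 µg run on 8–15% SDS-PAGE, transferred to PVDF, blocked in 5% milk/PBST, primary antibodies overnight at 4 °C, secondary 1–2 h, ECL detection.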

HCT-116 = test: Cytotoxicity against human HCT116 cells after 72 hrs by SRB assay; type: functional, cell-based; settings: HCT-116, 72 h
Summary of the method: (§2)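 SRB growth assay: 5 × 10^3 cells/well exposed to a concentration series for 72 h; fixed in 10% TCA 30 min at 4 °C, stained with 0.4% SRB in 1% acetic acid 30 min, dye dissolved in 10 mM Tris pH 10.0, absorbance at 515 nm. Viability relative to vehicle control; IC50 by non-linear regression; at least three experiments. A549-Pa is a paclitaxel-resistant A549 subline.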

A549 [2] = test: Antitumor activity against human A549 cells xenografted in athymic nu/nu BALB/c mouse assessed as inhibition of Ki-67 expression at 5 to 10 mg/kg, ip administered 35 days post-implantation 3 times a week by immunohistochemistry; type: functional, organism-based
Summary of the method: (§3)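 Female athymic BALB/c nu/nu mice, six weeks old; 2 × 10^6 A549 or A549-Pa cells in 0.1 mL RPMI injected s.c. into right flank on day 0. Dosing began at 95–100 mm3 tumour volume: drug in 1% cremophore in PBS given i.p. three times weekly; controls got vehicle; five mice/group. Tumour volume tracked every 3–5 days; tumours excised and weighed at end; sections immunostained for Ki-67.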

[3] = target: T1, ATP-dependent translocase ABCB1 (Homo sapiens, UniProt P08183); test: Inhibition of P-gp activity in human paclitaxel-resistant A549 cells assessed as rhodamine 123 accumulation at 200 nM after 72 hrs by FACS analysis (reference value: 14.4 %); type: cell-based; set-up: scale not given: the % may be the effect or the level left; settings: a549, 72 h, 0.2 µM
T1 sequence (P08183 whole entry): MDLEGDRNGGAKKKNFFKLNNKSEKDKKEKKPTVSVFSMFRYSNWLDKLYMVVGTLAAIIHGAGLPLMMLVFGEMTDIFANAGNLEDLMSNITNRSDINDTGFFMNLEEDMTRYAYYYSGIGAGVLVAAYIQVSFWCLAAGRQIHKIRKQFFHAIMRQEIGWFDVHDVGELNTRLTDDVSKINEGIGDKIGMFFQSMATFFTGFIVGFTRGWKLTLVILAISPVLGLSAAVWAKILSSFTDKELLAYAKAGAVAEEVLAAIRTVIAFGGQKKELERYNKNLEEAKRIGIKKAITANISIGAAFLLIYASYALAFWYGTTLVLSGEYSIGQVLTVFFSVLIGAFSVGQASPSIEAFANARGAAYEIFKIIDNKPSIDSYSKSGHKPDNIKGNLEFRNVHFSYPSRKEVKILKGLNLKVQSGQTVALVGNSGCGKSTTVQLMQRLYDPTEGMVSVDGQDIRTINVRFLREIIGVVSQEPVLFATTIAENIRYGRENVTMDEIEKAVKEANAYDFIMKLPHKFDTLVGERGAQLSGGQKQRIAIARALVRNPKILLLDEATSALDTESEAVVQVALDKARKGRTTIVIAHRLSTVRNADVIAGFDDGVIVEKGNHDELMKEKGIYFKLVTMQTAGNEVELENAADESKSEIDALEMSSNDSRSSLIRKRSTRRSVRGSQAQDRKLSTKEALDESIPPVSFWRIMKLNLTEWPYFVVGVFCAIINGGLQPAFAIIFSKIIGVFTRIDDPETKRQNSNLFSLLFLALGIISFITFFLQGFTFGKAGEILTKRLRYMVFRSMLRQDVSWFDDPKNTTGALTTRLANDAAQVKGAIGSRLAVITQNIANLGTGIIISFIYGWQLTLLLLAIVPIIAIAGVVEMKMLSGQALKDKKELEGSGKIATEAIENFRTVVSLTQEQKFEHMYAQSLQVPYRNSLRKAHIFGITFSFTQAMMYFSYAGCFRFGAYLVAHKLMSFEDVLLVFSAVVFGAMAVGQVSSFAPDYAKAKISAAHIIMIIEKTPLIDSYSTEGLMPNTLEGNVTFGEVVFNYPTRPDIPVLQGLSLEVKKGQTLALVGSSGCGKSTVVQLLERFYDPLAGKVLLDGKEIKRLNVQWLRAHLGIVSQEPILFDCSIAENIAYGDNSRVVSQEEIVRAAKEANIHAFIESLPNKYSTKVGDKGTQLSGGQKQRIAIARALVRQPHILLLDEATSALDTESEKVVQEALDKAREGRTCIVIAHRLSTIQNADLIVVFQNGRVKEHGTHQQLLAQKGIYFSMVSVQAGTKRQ

A549 [4] = test: Cell cycle arrest in human A549 cells assessed as accumulation at G0/G1 phase at 400 nM after 24 hrs by flow cytometry (reference value: 62.38 %); type: functional
A549 [5] = test: Inhibition of AKT-mediated mTOR phosphorylation at Ser2448 residue in human A549 cells at 50 to 400 nM after 24 hrs by Western blot analysis; type: cell-based; summary of the method: as §1
A549 [6] = test: Cytotoxicity against human A549 cells after 72 hrs by SRB assay; type: functional, cell-based; settings: A549, 72 h; summary of the method: as §2
A549 [7] = test: Cell cycle arrest in human A549 cells assessed as accumulation at G2/M phase at 200 nM after 24 hrs by flow cytometry (reference value: 22.84 %); type: functional
A549 [8] = test: Cell cycle arrest in human A549 cells assessed as accumulation at S phase at 400 nM after 24 hrs by flow cytometry (reference value: 13.38 %); type: functional
A549 [9] = test: Cell cycle arrest in human A549 cells assessed as accumulation at G2/M phase at 50 nM after 24 hrs by flow cytometry (reference value: 22.84 %); type: functional
[10] = Inhibition of Wnt signaling in human A549 cells assessed as inhibition of […] expression after 24 hrs by Western blot analysis; type: cell-based
Summary of the method: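 A549 cells were seeded at 3 × 10^5 per 60 mm dish, grown 24 h, then given graded compound concentrations for 24 h. Lysis was in boiling SDS buffer, with BCA protein assay. 25–50 µg per lane was run on 8–15% SDS-PAGE and blotted to PVDF. Primary antibodies (1:1000–1:2000) went on overnight at 4 °C, then secondary and ECL read-out.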

[11] = target: T1, ATP-dependent translocase ABCB1; test: Inhibition of P-gp activity in human paclitaxel-resistant A549 cells assessed as rhodamine 123 accumulation at 50 nM after 72 hrs by FACS analysis (reference value: 14.4 %); type: cell-based; set-up: scale not given: the % may be the effect or the level left; settings: a549, 72 h, 0.05 µM
A549 [12] = test: Cell cycle arrest in human A549 cells assessed as accumulation at sub-G1 phase at 50 nM after 24 hrs by flow cytometry (reference value: 1.40 %); type: functional
A549 [13] = test: Cell cycle arrest in human A549 cells assessed as accumulation at G0/G1 phase at 200 nM after 24 hrs by flow cytometry (reference value: 62.38 %); type: functional
[14] = target: T1, ATP-dependent translocase ABCB1; test: Inhibition of P-gp activity in human paclitaxel-resistant A549 cells potentiation of 5 uM paclitaxel-induced cytotoxicity at 0.1 uM by SRB assay; type: cell-based; settings: a549, 0.1 µM
Summary of the method: (§4)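 A549-Pa cells plated at 5 × 10^4 cells/well and co-treated for 48 h with the compound (0–200 nM) plus paclitaxel or gefitinib; growth inhibition by SRB assay. Combination index computed at the 50% inhibition level as CI = D1/(Dx)1 + D2/(Dx)2, comparing combined versus single-agent concentrations.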

[15] = target: T1, ATP-dependent translocase ABCB1; test: Inhibition of P-gp activity in human […] A549 cells potentiation of 10 uM paclitaxel-induced cytotoxicity at 0.2 uM by SRB assay; type: cell-based; settings: a549, 0.2 µM
A549 [16] = test: Antitumor activity against paclitaxel-resistant human A549 cells xenografted in athymic nu/nu BALB/c mouse assessed as inhibition of Ki-67 expression at 5 to 10 mg/kg, ip administered 35 days post-implantation 3 times a week by immunohistochemistry; type: functional, organism-based; summary of the method: as §3
A549 [17] = test: Inhibition of MDR-1 gene expression in human paclitaxel-resistant A549 cells at 50 to 200 nM after 48 hrs by RT-PCR analysis; type: functional, cell-based
Summary of the method: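 A549-Pa cells (1 × 10^5 per 100 mm dish) exposed for 48 h; RNA isolated with TRI reagent, 1 µg reverse-transcribed with AMV RT and oligo(dT)15. MDR-1 amplified with specific primers: 94 °C 4 min; 35 cycles of 94 °C 30 s, 55 °C 30 s, 72 °C 30 s; 72 °C 5 min. Products resolved on 2% agarose, SYBR Safe stained.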

[18] = target: T1, ATP-dependent translocase ABCB1; test: Inhibition of P-gp activity in human paclitaxel-resistant A549 cells potentiation of 5 uM gefitinib-induced cytotoxicity at 0.1 uM by SRB assay; type: cell-based; settings: a549, 0.1 µM; summary of the method: as §4
A549 [19] = test: human A549 cells assessed as morphological changes at 50 to 400 nM after 24 hrs by inverted phase-contrast microscopy
A549 [20] = test: Antitumor activity against human A549 cells xenografted in athymic nu/nu BALB/c mouse assessed as inhibition of tumor growth at 5 mg/kg, ip administered 35 days post-implantation 3 times a week relative to control; type: functional; settings: 840 h, route intraperitoneal, read-out: TGI; summary of the method: as §3
A549 [21] = test: Cell cycle arrest in human A549 cells assessed as accumulation at G2/M phase at 100 nM after 24 hrs by flow cytometry (reference value: 22.84 %); type: functional
[22] = target: T1, ATP-dependent translocase ABCB1; test: Inhibition of P-gp activity in human paclitaxel-resistant A549 cells potentiation of 2.5 uM gefitinib-induced cytotoxicity at 0.05 uM by SRB assay; type: cell-based; settings: a549, 0.05 µM; summary of the method: as §4
A549 [23] = test: Inhibition of AKT activation in human A549 cells assessed as reduction in c-myc protein expression at 50 to 400 nM after 24 hrs by Western blot analysis; type: cell-based; summary of the method: as §1

Activity [3]: 37.1%
Activity [11]: 28.7%
Compound: COc1ccc2c3c(c4cc(OC)c(OC)cc4c2c1)C[C@@]1(CO)CCCN1C3
Activity (A549 [1]): inactive
IC50 (HCT-116): 60 nM
inhibition (A549 [2]): Active
Activity (A549 [4]): 67.01%
inhibition (A549 [5]): Active
IC50 (A549 [6]): 120 nM
Activity (A549 [7]): 18.33%
Activity (A549 [8]): 11.37%
Activity (A549 [9]): 20.71%
inhibition [10]: Dose-dependent effect
Activity (A549 [12]): 1.13%
Activity (A549 [13]): 69.43%
fractional inhibitory concentration index (FICI) [14]: 0.391
fractional inhibitory concentration index (FICI) [15]: 1.002
inhibition (A549 [16]): Active
inhibition (A549 [17]): Active
fractional inhibitory concentration index (FICI) [18]: 0.523
Activity (A549 [19]): Active
inhibition in vivo at 5 mg/kg (A549 [20]): 54.9%
Activity (A549 [21]): 18.53%
fractional inhibitory concentration index (FICI) [22]: 0.653
inhibition (A549 [23]): Active
